NSD2 inh = NSD2 histone methyltransferase inhibitors, primary screen, biochemical, AlphaScreen, single concentration, set 2. Histone-lysine N-methyltransferase NSD2 (Homo sapiens), O96028. inhibition, % at 12.5 µM. NSD2 peptide methylation, 120 min. 310,000 tested, 0.54% active; in the data active = inhibition above about 50%
SIRT5 block = SIRT5 desuccinylase inhibitors, primary screen, biochemical, fluorescence imaging, single point, set 5 | NAD-dependent protein deacylase sirtuin-5, mitochondrial (Homo sapiens), Q9NXA8 | Purified SirT5, succinyl-peptide AMC, trypsin-coupled fluorescence | inhibition, % at 15 µM | 330,000 tested, 1.1% active; in the data active = inhibition above about 15%
CASP6 VEID inh = human caspase-6 inhibitors, primary screen, biochemical, VEID-R110 fluorescence, single point, set 2; P55212; purified caspase-6, Z-VEID-R110 cleavage fluorescence; inhibition, % at 12.5 µM; AID 686996, 2013; 350,000 tested, 0.53% active;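 active = mean inhibition across replicates at least about 35%, with every replicate also reaching that limit, limit read from the data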;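 note: 0% = median of neutral control wells and 100% = no fluorescence left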
Target sequence (P55212 24-179 limits assumed): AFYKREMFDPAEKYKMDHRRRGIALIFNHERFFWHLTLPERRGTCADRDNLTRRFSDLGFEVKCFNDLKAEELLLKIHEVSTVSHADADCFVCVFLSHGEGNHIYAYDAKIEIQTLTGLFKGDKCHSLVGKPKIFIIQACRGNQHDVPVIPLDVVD
Target sequence (P55212 194-293 limits assumed): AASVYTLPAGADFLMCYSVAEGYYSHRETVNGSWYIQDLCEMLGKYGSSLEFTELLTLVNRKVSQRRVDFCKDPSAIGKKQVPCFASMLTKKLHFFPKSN
UCH37 DUB inh = inhibitors of human UCH37 deubiquitinase, primary screen, biochemical, Ub-AMC cleavage, fluorescence; AID 588478, 2011; inhibition, % (concentration not given with the values); purified proteasome/UCH37; 330,000 tested, 0.33% active;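 active = mean inhibition over replicate wells above about 20%, limit read from the data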;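 note: 0% = compound-free wells with enzyme and 100% = wells lacking proteasome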
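Signal – fluorescence, ex 355 nm, em 460 nm · System – Proteasome-bound UCH37 · Input – 0.15 nM proteasome as dispensed · Timing – 30 min preincubation with enzyme, 25 min cleavage at room temperature · Read-out basis – percent inhibition of cleavage signal versus uninhibited and no-proteasome wells · Medium – Tris-HCl pH 7.4 with ATP-MgCl2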
FGF22 binding = binders of human FGF22 protein, primary screen, FGF22 synaptogenesis inhibitor project, biophysical, thermal shift, single point; Fibroblast growth factor 22 (Homo sapiens), Q9HCT0; recombinant FGF22 thermal shift, SYPRO orange fluorescence; percent of sucrose octasulfate shift, DMSO zero; 340,000 tested, 1.5% active; activity (Tm shift, normalised), % at 9.99 µM;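 active = mean Tm shift, scaled 0 neutral to 100 positive control, at about 1.3% or above, every replicate too, limit read from the data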
An asterisk follows results filed as active. A selection: hits, their analogues and other compounds. The true share with any hit is near 2.6%.

How did CN(C)/C=N/NC(=O)c1ccccc1 do in these assays?
NSD2 inh: 2; SIRT5 block: 1; CASP6 VEID inh: 0

How did C[C@@H]1CCCCO[C@@H](CN(C)S(C)(=O)=O)[C@@H](C)CN([C@H](C)CO)C(=O)c2cc(NC(=O)CCCN(C)C)ccc2O1 do in these assays?
SIRT5 block: 0; CASP6 VEID inh: -6; FGF22 binding: 0

Results for O=C(N[C@H]1CC[C@H](CCNS(=O)(=O)Cc2ccccc2)O[C@H]1CO)c1ccccc1F ?
SIRT5 block: 1.7*; CASP6 VEID inh: -1; FGF22 binding: 0

How did COc1cc(Cl)c(C)cc1NC(=O)CSc1sc2c(O)cc(=O)[nH]c2c1C#N do in these assays?
SIRT5 block: 15*; CASP6 VEID inh: 26; FGF22 binding: 0

How did O=C(Nc1ccc(F)cc1)C1CC(=O)N(Cc2ccco2)C1 (stereo not given) do in these assays?
SIRT5 block: -2; CASP6 VEID inh: -10; UCH37 DUB inh: 0; FGF22 binding: 0

Results for O=C1CN(C(=O)/C=C/c2ccc(Cl)cc2Cl)CCN1 ?
NSD2 inh: 1; SIRT5 block: 2; CASP6 VEID inh: 5; UCH37 DUB inh: 5; FGF22 binding: 0

What do the screens show for `O=C(N/C(=C/c1cccnc1)C(=O)N1CCOCC1)c1ccccc1`?
NSD2 inh: -2; SIRT5 block: -3; CASP6 VEID inh: 0; UCH37 DUB inh: 20; FGF22 binding: 43*

How did CC(=NN=C(N)N)c1ccc(Cl)cc1Cl do in these assays?
UCH37 DUB inh: 5

How did O=C(CCNC(=O)c1ccco1)Nc1cccc(Br)c1 do in these assays?
SIRT5 block: -2; CASP6 VEID inh: -6; UCH37 DUB inh: 3; FGF22 binding: 0

How did O=c1cc(CSc2ccc(Cl)cc2)nc(-c2ccncc2)[nH]1 do in these assays?
NSD2 inh: -1; SIRT5 block: -2; CASP6 VEID inh: -1; UCH37 DUB inh: 1; FGF22 binding: 43*

What do the screens show for `O=C(C[C@H]1CC[C@@H](NC(=O)c2ccccc2)[C@H](CO)O1)NCCc1ccncc1`?
SIRT5 block: 32*; CASP6 VEID inh: 0; FGF22 binding: 0

What do the screens show for `C[C@H]1CN([C@@H](C)CO)C(=O)c2cc(NS(=O)(=O)c3ccc(F)cc3)ccc2O[C@@H]1CN(C)Cc1ccc2c(c1)OCO2`?
SIRT5 block: -1; CASP6 VEID inh: -3; FGF22 binding: 0

Results for Cc1c(C(C)C)c(=O)n(-c2ccc(S(=O)(=O)NC3CCCCC3)cc2)n1C ?
NSD2 inh: -4; SIRT5 block: 1; CASP6 VEID inh: 3; UCH37 DUB inh: 3; FGF22 binding: 0

What do the screens show for `COC(=O)C1=C(C)N(CC(C)C)C(=S)NC1c1cccc(OC)c1` (stereo not given)?
NSD2 inh: 0; SIRT5 block: 29*; CASP6 VEID inh: -2; FGF22 binding: 0

How did C[C@H](CO)N1C[C@H](C)[C@H](CN(C)C(=O)c2ccccc2)OCCCC[C@H](C)Oc2ccc(NC(=O)CCC(F)(F)F)cc2C1=O do in these assays?
SIRT5 block: 5; CASP6 VEID inh: -2; FGF22 binding: 0

What do the screens show for `CCN(CC(=O)Nc1ccc(NC(C)=O)cc1)C(=O)/C=C/c1ccccc1`?
NSD2 inh: 0; SIRT5 block: -1; CASP6 VEID inh: 2; UCH37 DUB inh: -1; FGF22 binding: 0

Results for O=C(CSc1nnc(NC(=O)c2ccco2)s1)Nc1cccc(F)c1 ?
NSD2 inh: -1; SIRT5 block: 22*; CASP6 VEID inh: -1; UCH37 DUB inh: 1; FGF22 binding: 0

How did Cc1cc(C)c2c(-n3cccc3)nn(C)c2n1 do in these assays?
NSD2 inh: 0; UCH37 DUB inh: -1

Screening data from PubChem.
